In general, Emax refers to the greatest response seen or fitted, relative to the assay's reference. One may read the pKi as the negative decadic logarithm of the Ki, by convention in mol/L.

20 compounds from ChEMBL document CHEMBL2146476, “Discovery of selective glucocorticoid receptor modulator MK-5932” (Bioorg Med Chem, 2011) can be followed below.

pKi: −log10 of the molar value.

The target of data set [1] is T1, Glucocorticoid receptor (Homo sapiens) (UniProt P04150).
T1 sequence (whole entry): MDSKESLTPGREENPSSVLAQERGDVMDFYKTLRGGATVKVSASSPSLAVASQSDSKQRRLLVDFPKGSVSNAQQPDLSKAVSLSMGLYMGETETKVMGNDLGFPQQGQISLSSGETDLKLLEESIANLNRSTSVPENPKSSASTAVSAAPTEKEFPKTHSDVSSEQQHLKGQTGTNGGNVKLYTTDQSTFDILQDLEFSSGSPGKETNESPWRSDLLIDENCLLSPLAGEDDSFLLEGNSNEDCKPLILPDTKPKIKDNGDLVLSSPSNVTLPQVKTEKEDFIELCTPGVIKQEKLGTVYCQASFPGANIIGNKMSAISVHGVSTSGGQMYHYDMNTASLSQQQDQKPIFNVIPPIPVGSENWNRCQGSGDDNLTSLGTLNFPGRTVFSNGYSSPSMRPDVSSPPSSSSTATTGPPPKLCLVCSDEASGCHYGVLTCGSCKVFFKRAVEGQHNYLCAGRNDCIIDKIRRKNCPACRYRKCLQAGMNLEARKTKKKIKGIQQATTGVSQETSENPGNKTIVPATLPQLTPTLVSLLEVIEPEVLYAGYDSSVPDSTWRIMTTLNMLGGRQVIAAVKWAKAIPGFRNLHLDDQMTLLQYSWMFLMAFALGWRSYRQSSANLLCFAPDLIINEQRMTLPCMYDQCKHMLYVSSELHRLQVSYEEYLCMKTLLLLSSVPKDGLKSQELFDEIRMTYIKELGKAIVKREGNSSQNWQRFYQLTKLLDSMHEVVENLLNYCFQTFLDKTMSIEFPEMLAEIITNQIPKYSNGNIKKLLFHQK
Description: Transactivation activity at GR-mediated modulation of MMTV promoter activity in human A549 cells transfected with luciferase gene linked to MMTV promoter after 16 hrs by luciferase reporter gene assay relative to dexamethasone. Type of data set: cell-based. The gist of the method:
(§1)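 HeLa or A549 cells transiently transfected with a luciferase reporter under the MMTV promoter (two GREs), in 10% charcoal-stripped FBS. Compound exposure 16 h, then luciferase measured. Activity expressed as percent of the span between DMSO and dexamethasone controls. Mean of at least three runs.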

Data set [2] deals with T1, Glucocorticoid receptor (Homo sapiens). Briefly: Transactivation activity at GR-mediated modulation of MMTV promoter activity in human HeLa cells transfected with luciferase gene linked to MMTV promoter after 16 hrs by luciferase reporter gene assay. Type of data set: cell-based. An outline of the steps: as §1
A general note: Reporter assays use an easily measured gene product as a stand-in for the process of interest.

Data set [3] shares this target. Briefly: Transactivation activity at GR-mediated modulation of MMTV promoter activity in human A549 cells transfected with luciferase gene linked to MMTV promoter after 16 hrs by luciferase reporter gene assay. The class given is cell-based. An outline of the steps: as §1
The target of the next data set is T2, Glucocorticoid receptor (Homo sapiens, UniProt P04150).
T2 sequence (P04150 whole entry): T1 sequence (whole entry)
Briefly: Displacement of [3H]-dexamethasone from human full length GR expressed in insect Sf21 cells. The gist of the method: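 Human full-length GR expressed in insect cells, incubated with compound and 3H-dexamethasone overnight at 4 °C. Bound radioactivity quantified after filtration capture. Nonspecific binding defined with excess unlabelled dexamethasone. Mean of at least two runs.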
(In general: In a radioligand displacement assay an active substance lowers the binding of a labelled ligand.)

For data set [4], the target named is T1, Glucocorticoid receptor (Homo sapiens). Description: Transrepression activity at glucocorticoid receptor in human LPS and TPA-stimulated U937 cells assessed as effect on glucocorticoid-induced TNFalpha repression by beta lactamase reporter gene assay relative to dexamethasone. The class given is cell-based. The note with it: U-937. The gist of the method: (§2)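 U937 cells stably carrying a β-lactamase reporter driven by the human TNF-α promoter (-1083 to +182), in 5% charcoal-stripped FBS. Stimulated with 1 µg/mL LPS plus 50 ng/mL TPA, compound exposure 16 h. β-Lactamase read out. Activity expressed as percent of the span between DMSO and 100 nM dexamethasone controls. Mean of at least three runs.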

For data set [5] the target is unchanged. Briefly: Transactivation activity at GR-mediated modulation of MMTV promoter activity in human HeLa cells transfected with luciferase gene linked to MMTV promoter after 16 hrs by luciferase reporter gene assay relative to dexamethasone. The class given is cell-based. The gist of the method:
as §1

Data set [6] shares this target. Briefly: Transrepression activity at glucocorticoid receptor in human LPS and TPA-stimulated U937 cells assessed as effect on glucocorticoid-induced TNFalpha repression by beta lactamase reporter gene assay. The class given is cell-based. The note with it: U-937. An outline of the steps:
as §2

The nature of data set [7]: Drug uptake in oxazolone-induced Sprague-Dawley rat chronic dermatitis model at 5 mg/kg, po. The class given is ADME, organism-based. On the set-up: dose 5 mg/kg, route oral. The note with it: in vivo, read-out: Drug uptake. The gist of the method:
(§3)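 Exposure measured in female Sprague-Dawley rats in the oxazolone chronic dermatitis model: sensitization Day 0, ear challenge Days 7 and 9, daily oral dosing for 7 d from Day 7. Exposure expressed as µM h. Blood collected ~4-5 h after last dose.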

The nature of data set [8]: Drug uptake in oxazolone-induced Sprague-Dawley rat chronic dermatitis model at 25 mg/kg, po. The note with it: in vivo, read-out: Drug uptake. Details: dose 25 mg/kg, route oral. The class given is ADME, organism-based. An outline of the steps:
as §3

A short description of data set [9]: Drug uptake in oxazolone-induced Sprague-Dawley rat chronic dermatitis model at 20 mg/kg, po. The class given is ADME, organism-based. Details: dose 20 mg/kg, route oral. The note with it: in vivo, read-out: Drug uptake. The gist of the method:
as §3

The subject of a further data set is Rattus norvegicus. Description: Drug metabolism in oxazolone-induced Sprague-Dawley rat chronic dermatitis model assessed as 2-{2-[(4aS,5R)-1-(4-fluorophenyl)-5-hydroxy-4amethyl- 1,4,4a,5,6,7-hexahydrocyclopenta[f]indazol-5-yl]ethyl}benzamide level at 20 mg/kg, po. The note with it: in vivo. On the set-up: dose 20 mg/kg, route oral. Type of data set: ADME, organism-based.

As to `CCCNC(=O)c1ccccc1CC[C@]1(O)CCC2=Cc3c(cnn3-c3ccc(F)cc3)C[C@@]21C`, the results for the Emax in [1], in data set [4] and in data set [5] were 29%, 50% and 17%, respectively. In addition, the IP in data set [2] was found to be 85 nM; in data set [3], 81 nM; in data set [6] it was 127 nM. This compound also showed a pKi at Glucocorticoid receptor of 8.70.
Take `CNC(=O)c1ccc(CC[C@]2(O)CCC3=Cc4c(cnn4-c4ccc(F)cc4)C[C@@]32C)cc1`: the Emax in data set [1] is < 10%; in data set [4], 12%; in data set [5] it was < 10%. Further, on Glucocorticoid receptor, the pKi is 6.81.
Regarding `Cc1cc2cnn(-c3ccc(F)cc3)c2cc1CCC(=O)CCc1ccc(F)cc1C(=O)O`, the Emax in data set [1], in data set [4] and in data set [5] was < 5% throughout. Besides, the negative-log Ki (pKi) on Glucocorticoid receptor was < 6.40.
For the compound `C[C@@]12C(=Cc3c(cnn3-c3ccc(F)cc3)C1O)CC[C@@]2(O)CCc1ccc(F)cc1C(N)=O` (some centres undefined), the Emax in data set [1] is < 5%; in [4], 6%; in [5] it was < 5%. For the same compound, the negative-log Ki (pKi) on Glucocorticoid receptor is 7.24.
On to `CC(C)(CO)NC(=O)c1ccccc1CC[C@]1(O)CCC2=Cc3c(cnn3-c3ccc(F)cc3)C[C@@]21C`, for which the Emax turned out to be 83% in data set [1], 88% in [4] and 71% in data set [5]. The values for the IP in [2], in data set [3] and in [6] were 30 nM, 33 nM and 26 nM, respectively. This compound gave a pKi at Glucocorticoid receptor of 9.00.
For the compound `CCCNC(=O)c1c(F)cccc1CC[C@]1(O)CCC2=Cc3c(cnn3-c3ccc(F)cc3)C[C@@]21C`, the Emax was determined as 25% in data set [1], 72% in [4] and 17% in [5]. Further, the IP in [2] came to 43 nM; in data set [3], 26 nM; in [6] it was 30 nM. Besides, the pKi on Glucocorticoid receptor is > 9.00.
`CC(C)(C)NC(=O)c1ccccc1CC[C@]1(O)CCC2=Cc3c(cnn3-c3ccc(F)cc3)C[C@@]21C`: the Emax in data set [1] was 23%; in data set [4], 79%; in data set [5] it was 14%. Further, the IP in data set [2] is 108 nM; in data set [3], 212 nM; in data set [6] it was 246 nM. The same compound showed a pKi at Glucocorticoid receptor of 8.00.
For the compound `C[C@]12Cc3cnn(-c4ccc(F)cc4)c3C=C1CC[C@@]2(O)CCc1ccccc1C(N)=O`, the Emax is 60% in [1], 82% in [4] and 66% in [5]. Moreover, the IP in data set [2] amounted to 130 nM; in [3] it was 61 nM; in [6], 56 nM. Moreover, the pKi on Glucocorticoid receptor is 8.70. Besides, the values for the AUC in data set [7] and in data set [8] were 134 µM·h and 199 µM·h, respectively.
In the case of `CCNC(=O)c1ccccc1CC[C@]1(O)CCC2=Cc3c(cnn3-c3ccc(F)cc3)C(O)[C@@]21C` (some centres undefined), the Emax turned out to be 20% in [1], 34% in [4] and 6% in data set [5]. The IP in [2] worked out at 1320 nM; in data set [3], 1560 nM; in [6] it was 958 nM. Moreover, at Glucocorticoid receptor, the pKi is 7.40.
Consider `CNC(=O)c1cccc(CC[C@]2(O)CCC3=Cc4c(cnn4-c4ccc(F)cc4)C[C@@]32C)c1`, for which the Emax in [1], in data set [4] and in data set [5] was < 10% in each case. Further, on Glucocorticoid receptor, the pKi was 7.82.
`C[C@]12Cc3cnn(-c4ccc(F)cc4)c3C=C1CC[C@@]2(O)CCc1c(F)cccc1C(N)=O`: the Emax was 82% in data set [1], 90% in [4] and 89% in data set [5]. For the same compound, the IP is 7 nM in data set [2], 6 nM in data set [3] and 3 nM in data set [6]. The pKi on Glucocorticoid receptor was > 9.00.
For `C[C@]12Cc3cnn(-c4ccc(F)cc4)c3C=C1[C@H](O)C[C@@]2(O)CCc1ccc(F)cc1C(N)=O`, the Emax in data set [1], in data set [4] and in data set [5] was < 5% in each case. At Glucocorticoid receptor, the pKi is < 6.40.
For `C[C@]12Cc3cnn(-c4ccc(F)cc4)c3C=C1CC[C@@]2(O)CCc1cccc(F)c1C(=O)NC1(CO)CC1`, the Emax in data set [1] was 104%; in data set [4] it was 96%; in data set [5] it was 79%. Also, the IP stood at 35 nM in data set [2], 23 nM in data set [3] and 24 nM in [6]. At Glucocorticoid receptor, the pKi was 8.52.
Turning to `C[C@]12Cc3cnn(-c4ccc(F)cc4)c3C=C1CC[C@@]2(O)CCc1cccc(F)c1C(N)=O`, the figures for the Emax in data set [1], in data set [4] and in [5] were 75%, 84% and 58%, respectively. Moreover, the IP is 11 nM in data set [2], 9 nM in [3] and 10 nM in data set [6]. In addition, the pKi at Glucocorticoid receptor was > 9.00.
With `C=C(C)CNC(=O)c1c(F)cccc1CC[C@]1(O)CCC2=Cc3c(cnn3-c3ccc(F)cc3)C[C@@]21C`, the Emax in data set [1] was 24%; in data set [4], 67%; in data set [5], 16%. Moreover, the results for the IP in data set [2], in data set [3] and in [6] were 132 nM, 95 nM and 119 nM, respectively. Further, the pKi on Glucocorticoid receptor was > 9.00.
For `C[C@]12Cc3cnn(-c4ccc(F)cc4)c3C=C1CC[C@@]2(O)CCc1cc(F)ccc1C(N)=O`, the figures for the Emax in data set [1], in data set [4] and in data set [5] were 120%, 70% and 47%, respectively. Moreover, the IP in data set [2] worked out at 58 nM; in [3], 36 nM; in [6] it was 89 nM. In addition, the pKi on Glucocorticoid receptor is > 9.00.
In the case of `CNC(=O)c1ccccc1CC[C@]1(O)CCC2=Cc3c(cnn3-c3ccc(F)cc3)C[C@@]21C`, the maximal response (Emax) in [1] turned out to be 49%; in data set [4], 50%; in data set [5], 48%. In addition, the IP in [2] was 317 nM; in data set [3] it was 193 nM; in data set [6], 263 nM. The pKi on Glucocorticoid receptor is 8.70.
`CC(C)NC(=O)c1ccccc1CC[C@]1(O)CCC2=Cc3c(cnn3-c3ccc(F)cc3)C[C@@]21C`: the Emax in [1] amounted to 48%; in data set [4], 62%; in data set [5], 30%. For the same compound, the IP in data set [2] is 83 nM; in data set [3] it was 60 nM; in data set [6] it was 170 nM. The same compound had a pKi on Glucocorticoid receptor of 8.40.
As for `C=CCNC(=O)c1ccccc1CC[C@]1(O)CCC2=Cc3c(cnn3-c3ccc(F)cc3)C[C@@]21C`, the Emax in [1] is 37%; in data set [4] it was 62%; in data set [5] it was 21%. Moreover, the IP in data set [2] amounted to 93 nM; in data set [3] it was 62 nM; in data set [6] it was 123 nM. Moreover, the pKi on Glucocorticoid receptor was 9.00.
As to `CCNC(=O)c1ccccc1CC[C@]1(O)CCC2=Cc3c(cnn3-c3ccc(F)cc3)C[C@@]21C`, the Emax was 51% in data set [1], 65% in [4] and 38% in data set [5]. The IP came to 107 nM in [2], 39 nM in data set [3] and 88 nM in data set [6]. The pKi on Glucocorticoid receptor was 8.70. In addition, the AUC in data set [9] worked out at 75 µM·h. For the same compound, the Drug metabolism in the data set with Rattus norvegicus is 50 µM·h.
